Test results taken from ChEMBL document CHEMBL4613320, “Artemisinin Derivatives with Antimelanoma Activity Show Inhibitory Effect against Human DNA Topoisomerase 1” (ACS Med Chem Lett, 2020).
Activity calls are given as the source filed them. The rule behind the calls is not given here.

Columns and labels:
[1] = molecular target: T1, DNA topoisomerase 1 (Homo sapiens) (UniProt P11387); assay: Inhibition of human TOP1B expressed in Saccharomyces cerevisiae EKY3 lacking top1 assessed as reduction in yeast cell growth at 1 to 30 uM
T1 sequence (whole entry): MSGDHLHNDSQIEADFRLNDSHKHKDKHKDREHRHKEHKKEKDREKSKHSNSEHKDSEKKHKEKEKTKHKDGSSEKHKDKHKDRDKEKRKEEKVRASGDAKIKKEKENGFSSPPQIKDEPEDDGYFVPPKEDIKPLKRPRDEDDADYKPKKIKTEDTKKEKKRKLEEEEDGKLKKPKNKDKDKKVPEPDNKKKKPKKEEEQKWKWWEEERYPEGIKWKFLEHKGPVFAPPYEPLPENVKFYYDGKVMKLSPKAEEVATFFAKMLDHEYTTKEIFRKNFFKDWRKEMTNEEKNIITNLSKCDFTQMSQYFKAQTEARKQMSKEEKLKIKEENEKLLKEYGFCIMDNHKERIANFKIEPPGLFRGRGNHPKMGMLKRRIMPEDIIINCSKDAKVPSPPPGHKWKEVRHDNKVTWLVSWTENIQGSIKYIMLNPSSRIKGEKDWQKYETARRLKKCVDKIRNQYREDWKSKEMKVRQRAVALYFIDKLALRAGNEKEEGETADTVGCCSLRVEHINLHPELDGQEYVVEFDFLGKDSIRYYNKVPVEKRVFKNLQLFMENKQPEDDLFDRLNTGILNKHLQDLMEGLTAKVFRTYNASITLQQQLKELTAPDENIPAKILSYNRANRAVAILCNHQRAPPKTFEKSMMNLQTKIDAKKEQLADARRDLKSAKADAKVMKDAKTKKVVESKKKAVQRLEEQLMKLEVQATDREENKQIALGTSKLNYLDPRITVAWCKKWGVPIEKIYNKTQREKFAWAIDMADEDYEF
Summary of the method: (§1)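 Wild-type human Top1 overexpressed from plasmids under the Gal-1–10 promoter in S. cerevisiae EKY3, which lacks the endogenous enzyme. Yeast growth sensitivity scored across compound concentrations. Controls were untreated cells and DMSO vehicle.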

[2] = molecular target: T1, DNA topoisomerase 1 (Homo sapiens); assay: Inhibition of human TOP1B expressed in Saccharomyces cerevisiae EKY3 lacking top1 assessed as reduction in yeast cell growth at 30 uM; summary of the method: as §1
[3] = molecular target: T1, DNA topoisomerase 1 (Homo sapiens); assay: Inhibition of human TOP1B-medaited negatively supercoiled pBlue-Script KSII(+) DNA relaxation at 0.3 to 30 uM by ethidium bromide staining based gel electrophoresis method
[4] = Cytotoxicity against human C3PV cells assessed as reduction in cell viability measured after 24 hrs by MTT assay; assay type: cell-based
RPMI-7951 = assay: Cytotoxicity against human RPMI7951 cells assessed as reduction in cell viability measured after 24 hrs by MTT assay; assay type: functional, cell-based; details: RPMI-7951, 24 h
SK-MEL-24 = assay: Cytotoxicity against human SK-MEL-24 cells assessed as reduction in cell viability measured after 24 hrs by MTT assay; assay type: functional, cell-based; details: SK-MEL-24, 24 h
[5] = molecular target: T1, DNA topoisomerase 1 (Homo sapiens); assay: Inhibition of human TOP1B expressed in Saccharomyces cerevisiae EKY3 lacking top1 assessed as reduction in yeast cell growth at 10 uM; summary of the method: as §1
Homo sapiens = species on record: Homo sapiens; assay: Inhibition of human TOP1B G363C mutant expressed in Saccharomyces cerevisiae EKY3 lacking top1 assessed as reduction in yeast growth at 1 to 30 uM
Summary of the method: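 Human Top1 G363C mutant (glycine 363 to cysteine, camptothecin-resistant) expressed from plasmids under the Gal-1–10 promoter in S. cerevisiae EKY3, which lacks the endogenous enzyme. Yeast growth sensitivity read at a range of compound concentrations. Controls were untreated cells and DMSO vehicle.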

[6] = molecular target: T1, DNA topoisomerase 1 (Homo sapiens); assay: Inhibition of human TOP1B expressed in Saccharomyces cerevisiae EKY3 lacking top1 assessed as reduction in yeast growth at 3 uM; summary of the method: as §1
[7] = molecular target: T1, DNA topoisomerase 1 (Homo sapiens); assay: Inhibition of human TOP1B-medaited negatively supercoiled pBlue-Script KSII(+) DNA relaxation at 300 nM by ethidium bromide staining based gel electrophoresis method
[8] = molecular target: T1, DNA topoisomerase 1 (Homo sapiens); assay: Inhibition of human TOP1B expressed in Saccharomyces cerevisiae EKY3 lacking top1 assessed as induction of cell cycle defect at 30 uM measured after 24 hrs

Compound	inhibition [3]	IC50 [4]	IC50 (RPMI-7951)	IC50 (SK-MEL-24)	further results
C[C@@H]1CC[C@H]2[C@@H](C)C(=O)O[C@@H]3O[C@@]4(C)CC[C@@H]1[C@]32OO4					inhibition [1]: inactive
COc1cc(/C=C/C(=O)CC(=O)/C=C/c2ccc(OC(=O)CCC(=O)O[C@@H]3O[C@@H]4O[C@]5(C)CC[C@H]6[C@H](C)CC[C@@H]([C@H]3C)[C@@]46OO5)cc2)ccc1OC(=O)CCC(=O)O[C@@H]1O[C@@H]2O[C@]3(C)CC[C@H]4[C@H](C)CC[C@@H]([C@H]1C)[C@@]24OO3					inhibition [1]: inactive
C[C@H]1[C@H](OC(=O)CCC(=O)O)O[C@@H]2O[C@@]3(C)CC[C@H]4[C@H](C)CC[C@@H]1[C@@]24OO3	Active				inhibition [2]: inactive
CC(=O)O[C@H]1C(=O)[C@@]2(C)[C@H]([C@H](OC(=O)c3ccccc3)[C@]3(O)C[C@H](OC(=O)[C@H](O)[C@@H](NC(=O)c4ccccc4)c4ccccc4)C(C)=C1C3(C)C)[C@]1(OC(C)=O)CO[C@@H]1C[C@@H]2O [PACLITAXEL]		78.9 µM	0.013 µM	4.73 µM	
CC[C@@]1(OC(=O)CCC(=O)O[C@@H]2O[C@@H]3O[C@]4(C)CC[C@H]5[C@H](C)CC[C@@H]([C@H]2C)[C@@]35OO4)C(=O)OCc2c1cc1n(c2=O)Cc2cc3ccccc3nc2-1	Active	0.3 µM	17.3 µM	0.85 µM	inhibition [1]: Active
C[C@H]1[C@H](OC(=O)CCC(=O)Oc2ccc(CCO)cc2)O[C@@H]2O[C@]3(C)CC[C@H]4[C@H](C)CC[C@@H]1[C@@]24OO3	Active				inhibition [5]: Active; inhibition (Homo sapiens): inactive
C[C@H]1[C@H](OCCc2ccc(O)cc2)O[C@@H]2O[C@]3(C)CC[C@H]4[C@H](C)CC[C@@H]1[C@@]24OO3					inhibition [2]: Active
C=C(C)[C@H]1CC=C(COC(=O)CCC(=O)O[C@@H]2O[C@@H]3O[C@@]4(C)CC[C@H]5[C@H](C)CC[C@@H]([C@H]2C)[C@@]35OO4)CC1					inhibition [1]: inactive
CCc1c2c(nc3ccc(OC(=O)CCC(=O)O[C@@H]4O[C@@H]5O[C@]6(C)CC[C@H]7[C@H](C)CC[C@@H]([C@H]4C)[C@@]57OO6)cc13)-c1cc3c(c(=O)n1C2)COC(=O)[C@]3(O)CC		3.2 µM	0.05 µM	0.32 µM	inhibition (Homo sapiens): Active; inhibition [6]: Active; inhibition [7]: Active
CC[C@@]1(O)C(=O)OCc2c1cc1n(c2=O)Cc2cc3ccccc3nc2-1 [CAMPTOTHECIN]		0.45 µM	0.22 µM	0.46 µM	
CCc1c2c(nc3ccc(O)cc13)-c1cc3c(c(=O)n1C2)COC(=O)[C@]3(O)CC [7-ETHYL-10-HYDROXYCAMPTOTHECIN]		0.51 µM	0.26 µM	0.48 µM	
C[C@H]1[C@H](OC(=O)CCC(=O)OCCc2ccc(O)cc2)O[C@@H]2O[C@]3(C)CC[C@H]4[C@H](C)CC[C@@H]1[C@@]24OO3	Active				inhibition [5]: Active; inhibition (Homo sapiens): inactive; inhibition [8]: Active
C[C@H]1[C@H](O)O[C@@H]2O[C@@]3(C)CC[C@H]4[C@H](C)CC[C@@H]1[C@@]24OO3					inhibition [2]: inactive
COc1cc(/C=C/C(=O)CC(=O)/C=C/c2ccc(OC(=O)CCC(=O)O[C@@H]3O[C@@H]4O[C@]5(C)CC[C@H]6[C@H](C)CC[C@@H]([C@H]3C)[C@@]46OO5)c(OC)c2)ccc1O	Active				inhibition [2]: Active
